Reference: ChEMBL document CHEMBL4257594 (J Med Chem, 2018)
The source made the active and inactive calls. The calls are words filed in the database; no cut-off is given here.

Assays:
[1] = biological target: CYP3A4 (Homo sapiens, UniProt P08684); experiment: (§1) Inhibition of human liver microsome CYP3A4 at 1 uM expressed in baculosomes using fluorogenic-DBOMF as substrate preincubated for 10 mins followed by substrate addition and measured after 60 mins by fluorescence based assay; format: ADME, microsomes; details: recombinant CYP3A4 expressed in baculosomes, probe DBOMF (fluorogenic)
How it was run: (§2)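 CYP3A4 baculosomes preincubated with drug at 1 µM for 10 min at 37 °C before Vivid green substrate added. Fluorescence (ex/em 485/520) read 60 min after substrate addition. Percent inhibition set against 10 μM ketoconazole as the 100% control; mean ± SD of three independent experiments run in triplicate.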

[2] = system: HUVEC; experiment: Anti-angiogenic activity against HUVEC after 24 hrs by scintillation counting based [3H]-thymidine incorporation assay; format: functional, cell-based; details: Homo sapiens
How it was run: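 HUVEC seeded at 2000 cells/well and left to settle overnight, then drug added in triplicate for 24 h. Mean ± SD of three independent experiments run in triplicate.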

[3] = biological target: T1, Cytochrome P450 3A4 (Homo sapiens, UniProt P08684); experiment: as §1; format: ADME, microsomes; details: microsomes, 1 h, 1 µM; how it was run: as §2
[4] = system: HUVEC; experiment: Antiangiogenic activity in HUVEC assessed as inhibition of tube formation at 5 uM after 24 hrs by matrigel assay relative to control; format: functional; details: Homo sapiens
How it was run: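 HUVEC (70,000 per well) plated on Matrigel-coated wells in medium containing drug or DMSO. After 24 h, stained with 2 μM calcein AM for 15 min, medium replaced, and tube networks imaged by fluorescence microscopy. Total tube length quantified from the images and compared with DMSO.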

[5] = biological target: T2, NPC intracellular cholesterol transporter 1 (Homo sapiens) (UniProt O15118); experiment: Binding affinity to NPC1 in HUVEC assessed as increase in cholesterol accumulation in late endosome/lysosome at 0.2 uM after 14 hrs by filipin staining-based confocal microscopy; format: cell-based
T2 sequence (whole entry): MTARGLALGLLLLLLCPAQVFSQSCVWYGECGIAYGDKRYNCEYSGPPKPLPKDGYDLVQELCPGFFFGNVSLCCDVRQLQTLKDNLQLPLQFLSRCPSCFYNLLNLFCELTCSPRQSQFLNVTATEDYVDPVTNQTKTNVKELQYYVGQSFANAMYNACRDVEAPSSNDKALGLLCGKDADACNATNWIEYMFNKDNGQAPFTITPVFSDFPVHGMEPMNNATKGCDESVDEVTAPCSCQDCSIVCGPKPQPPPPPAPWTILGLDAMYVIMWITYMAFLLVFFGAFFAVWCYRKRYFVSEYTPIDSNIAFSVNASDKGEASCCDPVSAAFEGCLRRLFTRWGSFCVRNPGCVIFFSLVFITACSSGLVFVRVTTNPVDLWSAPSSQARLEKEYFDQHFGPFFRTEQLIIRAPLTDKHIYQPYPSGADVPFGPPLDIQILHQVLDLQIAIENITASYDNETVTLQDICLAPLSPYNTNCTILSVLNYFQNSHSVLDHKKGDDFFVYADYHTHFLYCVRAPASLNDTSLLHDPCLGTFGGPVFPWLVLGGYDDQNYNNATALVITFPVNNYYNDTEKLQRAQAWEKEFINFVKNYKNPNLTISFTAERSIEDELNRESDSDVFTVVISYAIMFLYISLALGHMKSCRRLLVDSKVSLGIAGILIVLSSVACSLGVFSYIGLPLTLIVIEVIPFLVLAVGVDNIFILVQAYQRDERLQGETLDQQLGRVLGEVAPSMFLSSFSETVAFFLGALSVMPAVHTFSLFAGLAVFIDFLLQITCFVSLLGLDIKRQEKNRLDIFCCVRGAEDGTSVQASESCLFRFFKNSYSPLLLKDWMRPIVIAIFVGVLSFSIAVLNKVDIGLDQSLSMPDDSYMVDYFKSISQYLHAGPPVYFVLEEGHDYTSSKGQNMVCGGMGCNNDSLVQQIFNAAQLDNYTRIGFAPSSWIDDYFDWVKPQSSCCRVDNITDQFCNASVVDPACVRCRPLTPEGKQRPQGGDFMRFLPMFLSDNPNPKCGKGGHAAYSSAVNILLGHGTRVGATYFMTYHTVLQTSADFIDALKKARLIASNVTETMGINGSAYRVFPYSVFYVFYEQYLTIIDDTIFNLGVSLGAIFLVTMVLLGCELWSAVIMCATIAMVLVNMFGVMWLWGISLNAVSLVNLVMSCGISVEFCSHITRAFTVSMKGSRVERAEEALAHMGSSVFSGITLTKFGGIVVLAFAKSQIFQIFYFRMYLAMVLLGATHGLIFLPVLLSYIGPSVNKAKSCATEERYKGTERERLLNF
How it was run: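 Methods give HUVEC (2,000) on chamber slides, settled overnight, then 0.1 µM drug or DMSO for 14 h; legend gives 0.2 μM for 24 h. Cells fixed in 4% paraformaldehyde for 15 min, then stained with 50 µg/ml filipin for 1 h in the dark. Imaged by confocal microscopy at 360/460 nm.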

[6] = system: HUVEC; experiment: Binding affinity to NPC1/VDAC1 in HUVEC assessed as reduction in mTOR phosphorylation at Ser2481 residue up to 1 uM after 24 hrs Western blot analysis; format: cell-based; details: Homo sapiens
How it was run: (§3)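 HUVEC treated with 0.01, 0.03, 0.1, 0.3 or 1 μM drug, or DMSO, for 24 h. Lysed in RIPA buffer, protein normalized, then run on Western blot: 5% BSA block 1 h, primary antibody overnight at 4 °C, secondary 1 h, chemiluminescence imaging. Band gray value and area quantified; mean ± SD of three independent experiments.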

[7] = biological target: Non-selective voltage-gated ion channel VDAC1 (Homo sapiens) (UniProt P21796); experiment: Binding affinity to VDAC1 in HUVEC assessed as ACC1 phosphorylation at Ser79 residue at 0.01 to 1 uM after 24 hrs by Western blot analysis; format: cell-based; how it was run: as §3
[8] = biological target: Non-selective voltage-gated ion channel VDAC1 (Homo sapiens) (UniProt P21796); experiment: Binding affinity to VDAC1 in HUVEC assessed as AMPK phosphorylation at Thr172 residue after 24 hrs by Western blot analysis; format: cell-based
[9] = biological target: T1, Cytochrome P450 3A4; experiment: Inhibition of human liver microsome CYP3A4 expressed in baculosomes using fluorogenic-DBOMF as substrate preincubated for 10 mins followed by substrate addition and measured after 60 mins by fluorescence based assay; format: ADME, microsomes
[10] = biological target: Non-selective voltage-gated ion channel VDAC1 (Homo sapiens) (UniProt P21796); experiment: Binding affinity to VDAC1 (unknown origin) at 10 uM using itraconazole as probe by photoaffinity probe competitor assay
[11] = system: HUVEC; experiment: Binding affinity to NPC1/VDAC1 in HUVEC assessed as reduction in mTOR-mediated S6K phosphorylation at Thr389 residue up to 1 uM after 24 hrs Western blot analysis; format: cell-based; details: Homo sapiens; how it was run: as §3

CYP3A4, sequence (P08684 whole entry): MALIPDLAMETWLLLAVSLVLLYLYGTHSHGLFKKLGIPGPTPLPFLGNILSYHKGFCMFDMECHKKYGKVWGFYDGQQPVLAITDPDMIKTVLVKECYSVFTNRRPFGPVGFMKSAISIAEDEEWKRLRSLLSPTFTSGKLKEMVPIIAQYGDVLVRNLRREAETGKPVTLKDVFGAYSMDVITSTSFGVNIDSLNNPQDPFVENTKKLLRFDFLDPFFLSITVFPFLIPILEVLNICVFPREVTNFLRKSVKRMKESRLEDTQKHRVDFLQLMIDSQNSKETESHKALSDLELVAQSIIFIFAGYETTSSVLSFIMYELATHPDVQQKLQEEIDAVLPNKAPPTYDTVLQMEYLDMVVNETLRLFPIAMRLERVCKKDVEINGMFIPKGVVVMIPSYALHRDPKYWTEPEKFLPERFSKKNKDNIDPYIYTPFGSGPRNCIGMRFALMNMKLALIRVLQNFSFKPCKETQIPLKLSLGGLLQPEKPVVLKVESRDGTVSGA
T1 sequence (P08684 whole entry): as above
Non-selective voltage-gated ion channel VDAC1 (Homo sapiens), sequence (P21796 whole entry): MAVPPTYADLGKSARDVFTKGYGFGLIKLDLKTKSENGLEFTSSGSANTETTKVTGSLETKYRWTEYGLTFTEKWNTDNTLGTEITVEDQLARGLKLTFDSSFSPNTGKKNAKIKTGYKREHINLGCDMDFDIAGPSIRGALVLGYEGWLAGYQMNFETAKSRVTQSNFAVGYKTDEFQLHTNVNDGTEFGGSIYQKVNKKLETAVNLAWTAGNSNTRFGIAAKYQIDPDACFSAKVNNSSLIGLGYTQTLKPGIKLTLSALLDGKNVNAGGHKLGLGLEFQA

SMILES	inhibition at 1 h, 1 µM [1] [%]	IC50 [2] [nM]	inhibition (INH) [3]	further results
CCC(C)n1ncn(-c2ccc(N3CCN(c4ccc(OC[C@@H]5CO[C@@](Cn6ccnc6C)(c6ccc(Cl)cc6Cl)O5)cc4)CC3)cc2)c1=O (some centres undefined)	71	173		
CCC(C)n1ncn(-c2ccc(N3CCN(c4ccc(OC[C@@H]5CO[C@@](CN(C)C)(c6ccc(Cl)cc6Cl)O5)cc4)CC3)cc2)c1=O (some centres undefined)		1400	Not Active	
CCC(C)n1ncn(-c2ccc(N3CCN(c4ccc(OC[C@@H]5CO[C@@](CC)(c6ccc(Cl)cc6Cl)O5)cc4)CC3)cc2)c1=O (some centres undefined)		353	Not Active	
CCC(C)n1ncn(-c2ccc(N3CCN(c4ccc(OC[C@@H]5CO[C@@](CN6CCOCC6)(c6ccc(Cl)cc6Cl)O5)cc4)CC3)cc2)c1=O (some centres undefined)	16	1180		
CCC(C)n1ncn(-c2ccc(N3CCN(c4ccc(OCC5COC(Cn6cncn6)(c6ccc(Cl)cc6Cl)O5)cc4)CC3)cc2)c1=O (centres undefined) [ITRACONAZOLE]	84			inhibition at 5 µM [4]: 45%; Activity [5]: Active
CCC(C)n1ncn(-c2ccc(N3CCN(c4ccc(OC[C@@H]5CO[C@@](Cn6cnnn6)(c6ccc(Cl)cc6Cl)O5)cc4)CC3)cc2)c1=O (some centres undefined)	2			Activity [6]: Active; Activity [7]: Active; Activity [8]: Dose-dependent effect; EC50 [9]: > 20000 nM; Activity [10]: Active; Activity [11]: Active; Activity [5]: Active
CCC(C)n1ncn(-c2ccc(N3CCN(c4ccc(OC[C@@H]5CO[C@@](Cn6cc(C(F)(F)F)nc6C)(c6ccc(Cl)cc6Cl)O5)cc4)CC3)cc2)c1=O (some centres undefined)		441	Not Active	
CCC(C)n1ncn(-c2ccc(N3CCN(c4ccc(OC[C@@H]5CO[C@@](Cn6nnnc6C)(c6ccc(Cl)cc6Cl)O5)cc4)CC3)cc2)c1=O (some centres undefined)	7	101		
CCC(C)n1ncn(-c2ccc(N3CCN(c4ccc(OC[C@@H]5CO[C@@](Cn6cnc(C(F)(F)F)n6)(c6ccc(Cl)cc6Cl)O5)cc4)CC3)cc2)c1=O (some centres undefined)		270	Not Active	Activity [5]: Active
CCc1nccn1C[C@@]1(c2ccc(Cl)cc2Cl)OC[C@@H](COc2ccc(N3CCN(c4ccc(-n5cnn(C(C)CC)c5=O)cc4)CC3)cc2)O1 (some centres undefined)	7	224		
CCC(C)n1ncn(-c2ccc(N3CCN(c4ccc(OC[C@@H]5CO[C@@](CN6CCN(C)CC6)(c6ccc(Cl)cc6Cl)O5)cc4)CC3)cc2)c1=O (some centres undefined)	18	396		
CCC(C)n1ncn(-c2ccc(N3CCN(c4ccc(OC[C@@H]5CO[C@@](Cn6ncnn6)(c6ccc(Cl)cc6Cl)O5)cc4)CC3)cc2)c1=O (some centres undefined)	17	124		
CCC(C)n1ncn(-c2ccc(N3CCN(c4ccc(OC[C@@H]5CO[C@@](Cc6ccccc6)(c6ccc(Cl)cc6Cl)O5)cc4)CC3)cc2)c1=O (some centres undefined)		513	Not Active	
